Assay results taken from ChEMBL document CHEMBL4715745, “Synthesis and biological evaluation of novel FK228 analogues as potential isoform selective HDAC inhibitors” (Eur J Med Chem, 2016).

Test system: MKN-28
Test: Growth inhibition of human MKN-28 cells measured after 48 hrs by sulforhodamine B assay
Type: functional
Details: not given
How it was run: (§1)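 Panel of 39 human cancer cell lines tested at the Japanese Foundation for Cancer Research. Five concentrations per compound, spanning 10⁻¹¹–10⁻⁷ M, 10⁻¹⁰–10⁻⁶ M or 10⁻⁸–10⁻⁴ M, were used to build dose-response curves. GI₅₀ is the concentration giving 50% growth inhibition relative to control.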

Row | GI50 [µM] | Compound
1 | 0.27 | CC(C)C[C@H]1NC(=O)[C@H]2CSSCC/C=C/[C@H](CC(=O)N[C@H](C(C)C)C(=O)N2)OC(=O)CNC1=O

Test system: HT-29
Test: Growth inhibition of human HT-29 cells measured after 48 hrs by sulforhodamine B assay
Type: functional
Details: not given
How it was run: as §1

Row | GI50 [µM] | Compound
2 | 0.033 | CC(C)C[C@H]1NC(=O)[C@H]2CSSCC/C=C/[C@H](CC(=O)N[C@H](C(C)C)C(=O)N2)OC(=O)CNC1=O

Test system: SNB-78
Test: Growth inhibition of human SNB-78 cells measured after 48 hrs by sulforhodamine B assay
Type: functional
Details: not given
How it was run: as §1

Row | Compound | GI50 [µM]
3 | CC(C)C[C@H]1NC(=O)[C@H]2CSSCC/C=C/[C@H](CC(=O)N[C@H](C(C)C)C(=O)N2)OC(=O)CNC1=O | 0.03

Test system: OVCAR-8
Test: Growth inhibition of human OVCAR-8 cells measured after 48 hrs by sulforhodamine B assay
Type: functional
Details: not given
How it was run: as §1

Row | GI50 [µM] | Compound
4 | 0.042 | CC(C)C[C@H]1NC(=O)[C@H]2CSSCC/C=C/[C@H](CC(=O)N[C@H](C(C)C)C(=O)N2)OC(=O)CNC1=O

Test system: NCI-H23
Test: Growth inhibition of human NCI-H23 cells measured after 48 hrs by sulforhodamine B assay
Type: functional
Details: not given
How it was run: as §1

Row | GI50 [µM] | Compound
5 | 0.039 | CC(C)C[C@H]1NC(=O)[C@H]2CSSCC/C=C/[C@H](CC(=O)N[C@H](C(C)C)C(=O)N2)OC(=O)CNC1=O

Test system: OVCAR-3
Test: Growth inhibition of human OVCAR-3 cells measured after 48 hrs by sulforhodamine B assay
Type: functional
Details: not given
How it was run: as §1

Row | GI50 [µM] | Compound
6 | 0.04 | CC(C)C[C@H]1NC(=O)[C@H]2CSSCC/C=C/[C@H](CC(=O)N[C@H](C(C)C)C(=O)N2)OC(=O)CNC1=O

Test system: not listed separately
Test: Growth inhibition of human HBC5 cells measured after 48 hrs by sulforhodamine B assay
Type: functional
Details: not given
How it was run: as §1

Row | Compound | GI50 [µM]
7 | CC(C)C[C@H]1NC(=O)[C@H]2CSSCC/C=C/[C@H](CC(=O)N[C@H](C(C)C)C(=O)N2)OC(=O)CNC1=O | 0.27

Test system: MCF7
Test: Growth inhibition of human MCF7 cells measured after 48 hrs by sulforhodamine B assay
Type: functional
Details: not given
How it was run: as §1

Row | GI50 [µM] | Compound
8 | 0.052 | CC(C)C[C@H]1NC(=O)[C@H]2CSSCC/C=C/[C@H](CC(=O)N[C@H](C(C)C)C(=O)N2)OC(=O)CNC1=O

Test system: MDA-MB-231
Test: Growth inhibition of human MDA-MB-231 cells measured after 48 hrs by sulforhodamine B assay
Type: functional
Details: not given
How it was run: as §1

Row | GI50 [µM] | Compound
9 | 0.039 | CC(C)C[C@H]1NC(=O)[C@H]2CSSCC/C=C/[C@H](CC(=O)N[C@H](C(C)C)C(=O)N2)OC(=O)CNC1=O

Test system: OVCAR-5
Test: Growth inhibition of human OVCAR-5 cells measured after 48 hrs by sulforhodamine B assay
Type: functional
Details: not given
How it was run: as §1

Row | GI50 [µM] | Compound
10 | 0.031 | CC(C)C[C@H]1NC(=O)[C@H]2CSSCC/C=C/[C@H](CC(=O)N[C@H](C(C)C)C(=O)N2)OC(=O)CNC1=O

Test system: St-4
Test: Growth inhibition of human St-4 cells measured after 48 hrs by sulforhodamine B assay
Type: functional
Details: not given
How it was run: as §1

Row | Compound | GI50 [µM]
11 | CC(C)C[C@H]1NC(=O)[C@H]2CSSCC/C=C/[C@H](CC(=O)N[C@H](C(C)C)C(=O)N2)OC(=O)CNC1=O | 0.23

Test system: not listed separately
Test: Growth inhibition of human BSY1 cells measured after 48 hrs by sulforhodamine B assay
Type: functional
Details: BSY-1
How it was run: as §1

Row | Compound | GI50 [µM]
12 | CC(C)C[C@H]1NC(=O)[C@H]2CSSCC/C=C/[C@H](CC(=O)N[C@H](C(C)C)C(=O)N2)OC(=O)CNC1=O | 0.069

Test system: MKN-45
Test: Growth inhibition of human MKN-45 cells measured after 48 hrs by sulforhodamine B assay
Type: functional
Details: not given
How it was run: as §1

Row | GI50 [µM] | Compound
13 | 0.24 | CC(C)C[C@H]1NC(=O)[C@H]2CSSCC/C=C/[C@H](CC(=O)N[C@H](C(C)C)C(=O)N2)OC(=O)CNC1=O

Test system: not listed separately
Test: Selectivity index, ratio of IC50 for mouse HDAC6 expressed in 293T cells to IC50 for human HDAC1 expressed in 293T cells using Ac-KGLGK(Ac)-MCA as substrate incubated for 30 mins in presence of 0.1 mM DTT by fluorescence plate reader assay
Details: 0.5 h
How it was run: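 Ratio of HDAC6 IC₅₀ to HDAC1 IC₅₀, taken as selectivity for class I HDAC1 over class II HDAC6. Both enzyme assays were run in the presence of 0.1 mM DTT.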

Row | Compound | Ratio IC50
14 | CC(C)C[C@H]1NC(=O)[C@H]2CSSCC/C=C/[C@H](CC(=O)N[C@H](C(C)C)C(=O)N2)OC(=O)CNC1=O | 8804

Test system: MKN-74
Test: Growth inhibition of human MKN-74 cells measured after 48 hrs by sulforhodamine B assay
Type: functional
Details: not given
How it was run: as §1

Row | GI50 [µM] | Compound
15 | 0.044 | CC(C)C[C@H]1NC(=O)[C@H]2CSSCC/C=C/[C@H](CC(=O)N[C@H](C(C)C)C(=O)N2)OC(=O)CNC1=O

Test system: SF-539
Test: Growth inhibition of human SF-539 cells measured after 48 hrs by sulforhodamine B assay
Type: functional
Details: not given
How it was run: as §1

Row | Compound | GI50 [µM]
16 | CC(C)C[C@H]1NC(=O)[C@H]2CSSCC/C=C/[C@H](CC(=O)N[C@H](C(C)C)C(=O)N2)OC(=O)CNC1=O | 0.057

Test system: HCT-15
Test: Growth inhibition of human HCT-15 cells measured after 48 hrs by sulforhodamine B assay
Type: functional
Details: not given
How it was run: as §1

Row | GI50 [µM] | Compound
17 | 0.59 | CC(C)C[C@H]1NC(=O)[C@H]2CSSCC/C=C/[C@H](CC(=O)N[C@H](C(C)C)C(=O)N2)OC(=O)CNC1=O

Test system: NCI-H522
Test: Growth inhibition of human NCI-H522 cells measured after 48 hrs by sulforhodamine B assay
Type: functional
Details: not given
How it was run: as §1

Row | GI50 [µM] | Compound
18 | 0.01 | CC(C)C[C@H]1NC(=O)[C@H]2CSSCC/C=C/[C@H](CC(=O)N[C@H](C(C)C)C(=O)N2)OC(=O)CNC1=O

Test system: OVCAR-4
Test: Growth inhibition of human OVCAR-4 cells measured after 48 hrs by sulforhodamine B assay
Type: functional
Details: not given
How it was run: as §1

Row | GI50 [µM] | Compound
19 | 0.087 | CC(C)C[C@H]1NC(=O)[C@H]2CSSCC/C=C/[C@H](CC(=O)N[C@H](C(C)C)C(=O)N2)OC(=O)CNC1=O

Test system: MKN-7
Test: Growth inhibition of human MKN-7 cells measured after 48 hrs by sulforhodamine B assay
Type: functional
Details: not given
How it was run: as §1

Row | GI50 [µM] | Compound
20 | 0.28 | CC(C)C[C@H]1NC(=O)[C@H]2CSSCC/C=C/[C@H](CC(=O)N[C@H](C(C)C)C(=O)N2)OC(=O)CNC1=O

Test system: LOX IMVI
Test: Growth inhibition of human LOX IMVI cells measured after 48 hrs by sulforhodamine B assay
Type: functional
Details: not given
How it was run: as §1

Row | Compound | GI50 [µM]
21 | CC(C)C[C@H]1NC(=O)[C@H]2CSSCC/C=C/[C@H](CC(=O)N[C@H](C(C)C)C(=O)N2)OC(=O)CNC1=O | 0.023
